{
  "source": "ChEMBL document CHEMBL3739335",
  "about": "“Phosphonooxymethyl Prodrug of Triptolide: Synthesis, Physicochemical Characterization, and Efficacy in Human Colon Adenocarcinoma and Ovarian Cancer Xenografts” (J Med Chem, 2015)",
  "key": {"Mus musculus [1]": {"test_system": "Mus musculus", "test": "Toxicity in athymic nude mouse xenografted with human HT-29 cells assessed as weight gain at 0.9 mg/kg, ip administered 14 days measured post last dose", "format": "organism-based", "conditions": "in vivo, 336 h", "outline": "(§1)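 Female athymic nude mice, 7–9 weeks old, received 1.74 × 10^6 HT-29 cells subcutaneously in the right flank in 50% Matrigel/McCoy's 5A. Randomized at 110 mm3, 10 per group. Intraperitoneal dosing in USP saline (0.2 mL) over a 28-day period on the stated schedule. Body weights were taken twice weekly; clinical signs and survival were recorded.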"}, "Mus musculus [2]": {"test_system": "Mus musculus", "test": "Toxicity in athymic nude mouse xenografted with human HT-29 cells assessed as mortality at 0.9 mg/kg, ip administered for 2 weeks followed by 3 times per week", "format": "organism-based", "conditions": "in vivo, 336 h", "outline": "as §1"}, "[3]": {"test": "Chemical stability of the compound in buffer assessed as compound remaining at pH 2 after 4 hrs by HPLC analysis", "format": "physicochemical", "conditions": "read-out: Stability"}, "[4]": {"test": "Chemical stability of the compound in buffer assessed as compound remaining at pH 7.4 after 4 hrs by HPLC analysis", "format": "physicochemical", "conditions": "read-out: Stability"}, "[5]": {"test": "Chemical stability of the compound in buffer assessed as compound remaining at pH 6 after 24 hrs by HPLC analysis", "format": "physicochemical", "conditions": "read-out: Stability"}, "HT-29 [6]": {"test_system": "HT-29", "test": "Antitumor activity against human HT-29 cells xenografted in athymic nude mouse at 0.9 mg/kg, ip qd administered for 2 weeks followed by 3 times per week", "format": "functional, organism-based", "outline": "(§2)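 Female athymic nude mice, 7–9 weeks, implanted s.c. on right flank with 1.74 × 10^6 HT-29 cells (ATCC, mycoplasma/rodent-pathogen tested) in 50% Matrigel/50% McCoy's 5A; randomized at mean tumor 110 mm3, 10/group. IP dosing in USP saline, 0.2 mL, over a 28-day treatment period. Tumor volume by caliper (L × W2/2) at least twice weekly, tumor weight at necropsy, survival, body weight.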"}, "alkaline phosphatase": {"molecular_target": "T1, alkaline phosphatase (Bos taurus, UniProt P09487)", "T1 sequence (P09487 whole entry)": "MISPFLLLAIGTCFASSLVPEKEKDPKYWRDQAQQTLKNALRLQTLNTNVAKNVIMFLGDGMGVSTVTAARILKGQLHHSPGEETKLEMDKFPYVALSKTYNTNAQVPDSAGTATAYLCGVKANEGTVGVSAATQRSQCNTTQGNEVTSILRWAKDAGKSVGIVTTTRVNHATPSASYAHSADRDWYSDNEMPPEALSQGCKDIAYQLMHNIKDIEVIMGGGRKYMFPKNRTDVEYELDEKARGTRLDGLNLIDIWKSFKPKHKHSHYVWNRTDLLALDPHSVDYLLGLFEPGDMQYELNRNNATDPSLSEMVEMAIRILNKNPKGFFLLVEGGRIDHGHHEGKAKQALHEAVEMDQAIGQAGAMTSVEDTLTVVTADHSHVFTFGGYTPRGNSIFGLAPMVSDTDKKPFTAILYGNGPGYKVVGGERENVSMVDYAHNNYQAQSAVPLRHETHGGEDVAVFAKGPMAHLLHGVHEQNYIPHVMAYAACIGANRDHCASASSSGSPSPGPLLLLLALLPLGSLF", "test": "Half life of the compound in glycine buffer assessed as bovine intestinal mucosal alkaline phosphatase-mediated compound degradation at pH 9.8", "format": "ADME", "conditions": "cattle", "outline": "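Conversion in glycine buffer pH 9.8 with alkaline phosphatase from bovine intestinal mucosa; loss of compound and formation of triptolide followed, first-order fit for half-life. Control run in same buffer without enzyme for 1 h.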"}, "[7]": {"test": "Chemical stability of the compound in buffer assessed as compound remaining at pH 7.4 after 24 hrs by HPLC analysis", "format": "physicochemical", "conditions": "read-out: Stability"}, "[8]": {"test": "Chemical stability of the compound in buffer assessed as compound remaining at pH 2 after 8 hrs by HPLC analysis", "format": "physicochemical", "conditions": "read-out: Stability"}, "Mus musculus [9]": {"test_system": "Mus musculus", "test": "Toxicity in athymic nude mouse xenografted with human A2780 cells assessed as anorexia at 1.2 mg/kg, po administered for 30 days", "format": "organism-based", "conditions": "in vivo, 720 h", "outline": "(§3)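 Female athymic nude mice, 7–9 weeks old, received 2.5 × 10^6 A2780 cells subcutaneously in the flank in 50% Matrigel/RPMI 1640. Mice were randomized at a mean tumor volume of 188 mm3, 10 per group. Daily oral gavage in USP saline (0.2 mL) for 30 days, dosed on group-mean body weight. Clinical signs, survival and body weights were recorded.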"}, "[10]": {"test": "Chemical stability of the compound in buffer assessed as compound remaining at pH 7.4 after 1 hr by HPLC analysis", "format": "physicochemical", "conditions": "read-out: Stability"}, "A2780": {"test_system": "A2780", "test": "Antitumor activity against human A2780 cells xenografted in athymic nude mouse at 0.6 to 0.9 mg/kg, ip and po administered for 30 days", "format": "functional, organism-based", "outline": "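Female athymic nude mice, 7–9 weeks, implanted s.c. on right or left flank with 2.5 × 10^6 A2780 cells (ECACC, mycoplasma/rodent-pathogen tested) in 50% Matrigel/50% RPMI 1640; randomized at mean tumor 188 mm3, 10/group. Dosed daily for 30 days IP or by oral gavage in USP saline, 0.2 mL. Tumor volume by caliper (L × W2/2), tumor weight at necropsy, survival, body weight.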"}, "[11]": {"test": "Stability of the compound in simulated gastric fluid assessed as compound remaining after 1 hr by HPLC analysis"}, "[12]": {"test": "Stability of the compound in simulated intestinal fluid assessed as compound remaining at pH 7.5 after 24 hrs by HPLC analysis", "format": "ADME", "conditions": "read-out: Stability", "outline": "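Drug incubated in simulated gastric fluid or simulated intestinal fluid and sampled at 0, 1, 2, 4, 8 and 24 h. Percent remaining was measured by reversed-phase C18 HPLC with photodiode-array detection, using a 20-min gradient of 10–70% acetonitrile against 10 mM sodium phosphate buffer at pH 7.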"}, "[13]": {"test": "Chemical stability of the compound in buffer assessed as pseudo-first-order rate constant at 40 degC at pH 7.4 by Arrhenius plot analysis", "format": "physicochemical"}, "[14]": {"test": "Stability of the compound in simulated gastric fluid assessed as compound remaining after 4 hrs by HPLC analysis"}, "HT-29 [15]": {"test_system": "HT-29", "test": "Antitumor activity against human HT-29 cells xenografted in athymic nude mouse at 0.9 mg/kg, ip qd administered for 4 weeks", "format": "functional, organism-based", "outline": "as §2"}, "[16]": {"test": "Second dissociation constant, pKa2 of the compound by 31P NMR analysis", "outline": "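pKa2 derived from the pH dependence of the observed 31P NMR chemical shift across solutions of varying pH, by sigmoidal fit (titration-type curve); at 25 °C.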"}, "[17]": {"test": "Stability of the compound in simulated gastric fluid assessed as compound remaining after 2 hrs by HPLC analysis"}, "Mus musculus [18]": {"test_system": "Mus musculus", "test": "Toxicity in athymic nude mouse xenografted with human A2780 cells assessed as moribund condition at 1.2 mg/kg, po administered for 30 days", "format": "organism-based", "conditions": "in vivo, 720 h", "outline": "as §3"}, "[19]": {"test": "Chemical stability of the compound in buffer assessed as pseudo-first-order rate constant at 25 degC at pH 7.4 by Arrhenius plot analysis", "format": "physicochemical", "outline": "(§4)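 Pseudo-first-order kobsd at each temperature was fitted to an Arrhenius plot, which was extrapolated to 25 and 4 °C. t1/2 and t90 (time for 10% loss) were calculated from the extrapolated kobsd.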"}, "[20]": {"test": "Chemical stability of the compound in buffer assessed as compound remaining at pH 9 after 4 hrs by HPLC analysis", "format": "physicochemical", "conditions": "read-out: Stability"}, "[21]": {"test": "Half life of the compound in buffer at 4 degC at pH 7.4", "format": "physicochemical", "outline": "as §4"}, "[22]": {"test": "Chemical stability of the compound in buffer assessed as compound remaining at pH 1 after 24 hrs by HPLC analysis", "format": "physicochemical", "conditions": "read-out: Stability"}},
  "note": "Calls of active or inactive are those of the source. The calls are words filed in the database; no cut-off is given here.",
  "data": [
    {"smiles": "CC(C)[C@]12O[C@H]1[C@@H]1O[C@]13[C@]1(O[C@H]1C[C@H]1C4=C(CC[C@@]13C)C(=O)OC4)[C@@H]2OCOP(=O)([O-])[O-].[Na+].[Na+]", "note": "[MINNELIDE]", "values": [
      {"measurement": "Activity", "setting": "Mus musculus [1]", "result": "Toxic"},
      {"measurement": "Activity", "setting": "Mus musculus [2]", "result": "Toxic"},
      {"measurement": "remaining at 4 h", "setting": "[3]", "result": 95, "unit": "%"},
      {"measurement": "remaining at 4 h", "setting": "[4]", "result": 100, "unit": "%"},
      {"measurement": "remaining at 24 h", "setting": "[5]", "result": 99, "unit": "%"},
      {"measurement": "Activity", "setting": "HT-29 [6]", "result": "Active"},
      {"measurement": "half-life", "setting": "alkaline phosphatase", "result": 2, "unit": "min"},
      {"measurement": "remaining at 24 h", "setting": "[7]", "result": 100, "unit": "%"},
      {"measurement": "remaining at 8 h", "setting": "[8]", "result": 94, "unit": "%"},
      {"measurement": "Activity", "setting": "Mus musculus [9]", "result": "Toxic"},
      {"measurement": "remaining at 1 h", "setting": "[10]", "result": 100, "unit": "%"},
      {"measurement": "Activity", "setting": "A2780", "result": "Active"},
      {"measurement": "remaining at 1 h", "setting": "[11]", "result": 93, "unit": "%"},
      {"measurement": "remaining at 24 h", "setting": "[12]", "result": 99, "unit": "%"},
      {"measurement": "K", "setting": "[13]", "result": 0.000494, "unit": "h⁻¹"},
      {"measurement": "remaining at 4 h", "setting": "[14]", "result": 71, "unit": "%"},
      {"measurement": "Activity", "setting": "HT-29 [15]", "result": "Active"},
      {"measurement": "pKa", "setting": "[16]", "result": 6.61},
      {"measurement": "remaining at 2 h", "setting": "[17]", "result": 85, "unit": "%"},
      {"measurement": "Activity", "setting": "Mus musculus [18]", "result": "Toxic"},
      {"measurement": "K", "setting": "[19]", "result": 8.6, "unit": "×10⁻⁵ /hr"},
      {"measurement": "remaining at 4 h", "setting": "[20]", "result": 100, "unit": "%"},
      {"measurement": "t1/2", "setting": "[21]", "result": 12.2, "unit": "yr"},
      {"measurement": "remaining at 24 h", "setting": "[22]", "result": 0, "unit": "%"}
    ]}
  ]
}
